{"source": "paper PMC9128166", "about": "(Cancer Science, 2022)", "key": {"[1]": {"assay": "Plasma pharmacokinetics of parsaclisib, cycle 1 day 15", "assay_type": "in vivo, Japanese patients", "settings": "for Vd/F: Vz/F"}, "[2]": {"assay": "Dose-limiting toxicity / MTD, 3 + 3 dose escalation and expansion", "assay_type": "in vivo, Japanese patients", "how_it_was_run": "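Oral test compound in Japanese patients: once daily for 8 weeks, then the same dose weekly; starting dose 10 mg QD. Patients were hospitalised for the 28-day DLT period. DLTs were graded by NCI CTCAE v4.03. MTD was one level below the dose with DLT in ≥2 of 6 patients, with 3 added patients to confirm.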"}, "[3]": {"test_system": "relapsed or refractory follicular lymphoma", "assay": "Investigator-assessed response", "assay_type": "in vivo, Japanese patients", "how_it_was_run": "(§1)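 Investigator-assessed response by Lugano criteria in the full analysis set (all treated patients). Patients received 10 or 20 mg QD orally for 8 weeks, then the same dose QW. CT, FDG-PET or PET-CT was chosen by subtype, using the same technique as at screening. Scans ran every 8 weeks through week 24, every 12 weeks through week 96, then every 24 weeks until progression.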"}, "[4]": {"test_system": "relapsed or refractory diffuse large B‐cell lymphoma", "assay": "Investigator-assessed response", "assay_type": "in vivo, Japanese patients", "how_it_was_run": "as §1"}, "[5]": {"test_system": "plasma proteins associated with PI3Kδ inhibition", "assay": "Plasma proteomic pharmacodynamic biomarkers", "assay_type": "in vivo, Japanese patients"}, "phospho‐AKT": {"test_system": "phospho‐AKT", "settings": "read-out: calculated in vitro IC90 for phospho‐AKT inhibition; measure of PI3K pathway pharmacodynamic activity; ref not given; cited from earlier work"}, "[6]": {"settings": "cited from earlier work"}, "[7]": {"settings": "10 mg QD, cycle 1 day 15, n 3, mean ± SD"}, "[8]": {"settings": "20 mg QD, cycle 1 day 15, n 11, mean ± SD"}, "[9]": {"settings": "previous studies, patients with NHL"}}, "note": "Several values for one entry are separate records, joined by “and”; a condition that tells them apart may be missing. Equal values may be shown once. Entries after “also recorded” stand apart in the source; their conditions may differ."}
{"smiles": "CCOc1c([C@H](C)n2nc(C)c3c(N)ncnc32)cc(Cl)c(F)c1[C@@H]1CNC(=O)C1", "note": "[parsaclisib]", "values": [{"measurement": "Accumulation ratio", "setting": "[1]; [7]", "result": "1.4 ± 0.2 (1.4, 17.1)"}, {"measurement": "CLss/F", "setting": "[1]; [7]", "result": "1.8 ± 0.6 (1.75, 30.9) L/h"}, {"measurement": "Cmin", "setting": "[1]; [7]", "result": "227 ± 83.2 nM and 227 ± 83.2 (215, 36.6) nM"}, {"measurement": "Tmax", "setting": "[1]; 10 mg QD, cycle 1 day 15, n 3, median (range)", "result": "1.0 (0.5–2.0) h"}, {"measurement": "Accumulation ratio", "setting": "[1]; [8]", "result": "1.2 ± 0.1 (1.2, 11.3)"}, {"measurement": "CLss/F", "setting": "[1]; [8]", "result": "2.3 ± 0.75 (2.2, 32.9) L/h"}, {"measurement": "Cmin", "setting": "[1]; [8]", "result": "303 ± 155 nM and 303 ± 155 (271, 51.0) nM"}, {"measurement": "CLss/F", "setting": "[1]; Total (10 and 20 mg QD), cycle 1 day 15, n 14, mean ± SD", "result": "2.2 ± 0.7 L/h and 2.2 ± 0.7 (2.1, 32.8) L/h"}, {"measurement": "AUC", "setting": "[1]; human, plasma, oral, 10 mg", "result": 12.5, "unit": "µM·h"}, {"measurement": "Cmax", "setting": "[1]; human, plasma, oral, 10 mg", "result": "1440 ± 502", "unit": "nM"}, {"measurement": "Tmax", "setting": "[1]; human, plasma, oral, 10 mg, Tmax, 10 mg QD, cycle 1 day 15, n 3, median (range)", "result": 0.97, "unit": "h"}, {"measurement": "Vd/F", "setting": "[1]; human, plasma, oral, 10 mg, 10 mg QD, cycle 1 day 15, n 3, mean ± SD", "result": "31.3 ± 9.8", "unit": "L"}, {"measurement": "half-life", "setting": "[1]; human, plasma, oral, 10 mg, t½, 10 mg QD, cycle 1 day 15, n 3, mean ± SD", "result": "12.6 ± 4.6", "unit": "h"}, {"measurement": "AUC", "setting": "[1]; human, plasma, oral, 20 mg", "result": 20.5, "unit": "µM·h"}, {"measurement": "Cmax", "setting": "[1]; human, plasma, oral, 20 mg", "result": "2630 ± 530", "unit": "nM"}, {"measurement": "Tmax", "setting": "[1]; human, plasma, oral, 20 mg, Tmax, 20 mg QD, cycle 1 day 15, n 11, median (range)", "result": 0.55, "unit": "h"}, {"measurement": "Vd/F", "setting": "[1]; human, plasma, oral, 20 mg, 20 mg QD, cycle 1 day 15, n 11, mean ± SD", "result": "31.1 ± 10.2", "unit": "L"}, {"measurement": "half-life", "setting": "[1]; human, plasma, oral, 20 mg, t½, 20 mg QD, cycle 1 day 15, n 11, mean ± SD", "result": "9.8 ± 2.8", "unit": "h"}, {"measurement": "half-life", "setting": "[1]; human, plasma, oral, steady‐state geometric mean t½, overall, dose‐independent", "result": 9.9, "unit": "h"}, {"measurement": "MTD", "setting": "[2]; 20 mg QD for 8 weeks followed by 20 mg QW", "result": "not considered to have exceeded the MTD; also recorded: the criteria for MTD was not exceeded"}, {"measurement": "DLTs during dose expansion", "setting": "[2]; 20‐mg dose level, QD schedule", "result": "grade 3 febrile neutropenia on day 28 and grade 4 neutropenia on day 14 (each in 1 patient); also recorded: two DLTs occurred in one patient each"}, {"measurement": "DLTs during the 28‐day DLT observation period", "setting": "[2]; dose‐escalation phase, 10‐mg (n = 3) or 20‐mg (n = 3) dose level", "result": "No DLTs"}, {"measurement": "BOR, CMR/CR", "setting": "[3]; FL (n = 9)", "result": "2 (22.2) n (%)"}, {"measurement": "BOR, NMR/SD", "setting": "[3]; FL (n = 9)", "result": "0 (0.0) n (%)"}, {"measurement": "BOR, PMD/PD", "setting": "[3]; FL (n = 9)", "result": "0 (0.0) n (%)"}, {"measurement": "BOR, PMR/PR", "setting": "[3]; FL (n = 9)", "result": "7 (77.8) n (%)"}, {"measurement": "Objective response", "setting": "[3]; FL (n = 9)", "result": "9 (100.0) n (%)"}, {"measurement": "BOR, Not assessed", "setting": "[3]; FL (n = 9), no postbaseline response data available", "result": "0 (0.0) n (%)"}, {"measurement": "complete response", "setting": "[3]; FL, 2 of 9 patients", "result": 22.2, "unit": "%"}, {"measurement": "ORR", "setting": "[3]; FL, 9 of 9 patients", "result": 100, "unit": "%"}, {"measurement": "observed PFS", "setting": "[3]; nine responders with FL", "result": "1.9–17.5 months"}, {"measurement": "BOR, CMR/CR", "setting": "[4]; DLBCL (n = 6)", "result": "0 (0.0) n (%)"}, {"measurement": "BOR, NMR/SD", "setting": "[4]; DLBCL (n = 6)", "result": "1 (16.7) n (%)"}, {"measurement": "BOR, PMD/PD", "setting": "[4]; DLBCL (n = 6)", "result": "3 (50.0) n (%)"}, {"measurement": "BOR, PMR/PR", "setting": "[4]; DLBCL (n = 6)", "result": "1 (16.7) n (%)"}, {"measurement": "Objective response", "setting": "[4]; DLBCL (n = 6)", "result": "1 (16.7) n (%)"}, {"measurement": "BOR, Not assessed", "setting": "[4]; DLBCL (n = 6), no postbaseline response data available", "result": "1 (16.7) n (%)"}, {"measurement": "ORR", "setting": "[4]; DLBCL, 1 of 6 patients (partial response)", "result": 16.7, "unit": "%"}, {"measurement": "observed PFS", "setting": "[4]; one responder with DLBCL", "result": 13.8, "unit": "months"}, {"measurement": "observed response duration", "setting": "[4]; one responder with DLBCL", "result": 12.2, "unit": "months"}, {"measurement": "parsaclisib‐responsive proteins after transition to QW dosing", "setting": "[5]; 10 mg or 20 mg QW, weeks 12 and 24", "result": "reverted partially or completely to baseline expression levels"}, {"measurement": "plasma proteins significantly changed following 4 weeks or 8 weeks of QD parsaclisib dosing", "setting": "[5]; FL and MZL (n = 11), approximately 1000 proteins analysed", "result": 23, "unit": "plasma proteins"}, {"measurement": "IC90", "setting": "phospho‐AKT", "result": 40, "unit": "nM"}, {"measurement": "decreases in neutrophil count to grade 3 or 4", "setting": "[6]; previous studies, patients with FL or MZL", "result": "13–14%"}, {"measurement": "ALT elevation", "setting": "[6]; [9]", "result": "13–26%"}, {"measurement": "AST elevation", "setting": "[6]; [9]", "result": "17–23%"}, {"measurement": "cough (TEAE)", "setting": "[6]; primarily Western populations", "result": "17–22%"}, {"measurement": "nausea (TEAE)", "setting": "[6]; primarily Western populations", "result": "14–26%"}, {"measurement": "pyrexia (TEAE)", "setting": "[6]; primarily Western populations", "result": "13–17%"}, {"measurement": "rash (TEAE)", "setting": "[6]; primarily Western populations", "result": "14–22%"}, {"measurement": "diarrhea (TEAE)", "setting": "[6]; prior studies, primarily Western populations", "result": "20–44%"}]}
